Many of the other results were omitted from the sample, so hits are more common in it than they were.
Jurkat NFkB inh: inhibitors of the PMA/ionomycin-induced NF-kB reporter in Jurkat cells. PMA/ionomycin-induced NF-kB luciferase reporter, luminescence. inhibition, % at 4 µM. 0.53% of 330,000 active; in the data active = inhibition above about 50%
CHOP UPR activ: activators of apoptotic arm of unfolded protein response (CHOP) | 0.34% of 330,000 active | AID 449763 | CHO-CHOP luciferase reporter, UPR activation, luminescence; percent of tunicamycin response over DMSO baseline | activation, % at 10 µM;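 active = at 10 µM dose, activation of 40% or more, normalized to positive control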;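 note: 100% = tunicamycin at 10 µg/mL and 0% = DMSO alone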
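System: CHO CHOP reporter cells. Amount: 500 cells per well. Buffer or medium: F12 medium, 10% FBS. Compound dosing: one dose, 10 µM in 0.5% DMSO. Incubation: 6 h compound exposure at 37 °C after overnight seeding. Technique: Steady-Glo luciferase luminescence. Benchmarks: tunicamycin and DMSO controls.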
CHOP inh: blocks CHOP induction under ER stress; CHO-K1 CHOP-promoter luciferase, tunicamycin-induced, 15-18 h; inhibition, % at 10 µM; 3.8% of 220,000 active;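 active = compounds that reduced the stress-induced luciferase reporter signal by more than about 70% of percent inhibition, limit read from the data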;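 note: 0% = tunicamycin plus vehicle and 100% = wells without tunicamycin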
XBP1 UPR activ: adaptive UPR (XBP1) activation | CHO-XBP1 luciferase reporter, IRE1-XBP1 UPR activation, luminescence; percent of tunicamycin response, DMSO as zero | activation, % at 20 µM | 0.33% of 330,000 active;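 active = versus positive control, 20 µM dose yields 30% or more activation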;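 note: 100% = tunicamycin at 10 µg/mL and 0% = DMSO only wells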
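Assay system: IRE1-XBP1 luciferase reporter CHO line. Input: 1000 cells/well. Buffer or medium: F12 with 10% serum. Doses: 20 µM, 1% DMSO. Times: overnight seeding at 37 °C, 6 h compound treatment at 37 °C. Technique: Steady-Glo luciferase glow luminescence, 10 min after reagent addition.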
697 NFkB inh: inhibitors of the PMA/ionomycin-induced NF-kB reporter in 697 B cells | 697 B-cell NF-kB luciferase reporter, 16 h | inhibition, % at 4 µM | 0.33% of 330,000 active | AID 435022; in the data active = inhibition above about 35%
Numbers without * were called inactive; nt = no result shown.

SMILES	Jurkat NFkB inh	CHOP UPR activ	CHOP inh	XBP1 UPR activ	697 NFkB inh
O=C(CN1C(=O)/C(=C/c2ccccc2F)Oc2ccccc21)N1CCN(c2ccccn2)CC1	16	4	86*	3	-16
O=S1(=O)N=C(Nc2ccc(S(=O)(=O)N3CCCCC3)cc2)c2ccccc21	12	-1	92*	-5	22
COc1ccc(S(=O)(=O)NC2CC(C)(C)NC(C)(C)C2)c2ccccc12	9	1	nt	-1	-8
O=C(NC12CC3CC(CC(C3)C1)C2)C1CC(=O)N(c2ccc(Br)cc2)C1 (stereo not given)	-1	1	70*	-2	20
COc1cc(NC(=O)Cn2ncc(Cl)c(Cl)c2=O)c(C)cc1[N+](=O)[O-]	nt	nt	109*	nt	nt
CN(C)S(=O)(=O)c1ccc(NC(=O)COc2ncnc3sccc23)cc1	3	1	2	-1	6
CC(=O)N1CCN(c2ccc(NC(=S)NC(=O)COc3ccc(C(C)(C)C)cc3)cc2)CC1	16	7	76*	-1	-48
O=C1c2ccccc2C(Nc2ccc(Cl)cn2)N1Cc1ccccc1 (stereo not given)	7	0	80*	-2	-51
O=C(OCCNc1ncc(C(F)(F)F)cc1Cl)c1ccc(S(=O)(=O)N2CCOCC2)cc1	3	-1	3	-2	14
C=CCSc1nc(N)c(C(=O)Nc2ccccc2)cc1C#N	-20	0	70*	6	-41
COc1ccc(-c2cc(C3CCN(c4ccc(C(C)=O)cc4[N+](=O)[O-])CC3)[nH]n2)cc1	17	5	86*	3	-36
Cc1cc(NC(=O)CSc2nc(C)c(C)c(=O)[nH]2)no1	9	1	nt	-1	17
O=C(NCC(Cl)c1ccc2ccccc2c1)c1c(F)cccc1F (stereo not given)	2	3	nt	3	-14
COc1ccc(O)c(/C=N/n2c(-c3ccco3)csc2=Nc2cccnc2)c1	-7	0	0	8	-22
COc1ccc(N2CCN(C(=O)C3CCC(Cn4c(=S)[nH]c5ccccc5c4=O)CC3)CC2)cc1 (stereo not given)	19	3	71*	0	-22
Cc1cc(C)nc(Nc2ncc(O)n2-c2ccc(C)c(Cl)c2)n1	10	2	80*	1	4
Cc1ccc2oc(C(F)(F)C(F)F)cc(=O)c2c1	-18	1	6	1	2
O=C(Nc1ccc(Cc2ccncc2)cc1)c1cccc([N+](=O)[O-])c1	-9	1	-21	1	-9
CCc1nnc(NC(=O)C(c2ccccc2)c2ccccc2)s1	13	1	nt	-1	5
Cc1cc(NC(=O)CCN2C(=O)/C(=C\c3ccccc3Cl)SC2=S)no1	-8	-2	81*	1	14
COc1ccccc1C(CNC(=O)C1CC(=O)N(Cc2ccc(C)cc2)C1)N1CCCC1 (stereo not given)	11	-2	nt	-2	-6
O=C(COc1ccc(Cl)cc1)Nc1ccc(N2CCN(C(=O)c3ccco3)CC2)cc1	34	3	74*	-6	-15
CCOC(=O)c1sc(NC(=O)COC(=O)Cn2cnc3ccccc32)c(C(=O)OCC)c1C	-35	-1	26	4	-13
O=C(Nc1nnc(-c2ccc3c(c2)OCCO3)o1)c1ccc(Cc2ccccc2)cc1	5	-2	97*	-1	-2
O=C(c1cc2ccccc2o1)N1CCN(c2ccccc2Cl)CC1	1	-1	82*	1	0
SMILES	Jurkat NFkB inh	CHOP UPR activ	CHOP inh	XBP1 UPR activ	697 NFkB inh
O=c1cc(N2CCCCC2)c(-c2ccccc2)nn1Cc1ccc(Cl)cc1Cl	-5	-2	5	-4	6
COc1cc(Nc2nnc(C)s2)c(Cl)cc1Cl	2	0	27	-1	8
Fc1ccc(OCc2nc(-c3ccncc3)n[nH]2)cc1	-4	-1	-1	1	3
CC[C@H](CO)Nc1nc(Nc2cccc(Cl)c2)c2ncn(C(C)C)c2n1	1	0	83*	4	-54
CC12CN3CC(C)(CN(C1)C3c1ccccc1F)C2 (stereo not given)	-5	8	16	1	-14
CC(C)(C)c1ccc(C(=O)Nc2ccc(C(=O)N3CCCC3)cc2)cc1	-4	-1	nt	-3	-44
CCOCCCNC(=S)Nc1ccc2nc3n(c(=O)c2c1)CCCCC3	3	0	-1	-2	14
Clc1ccc(N/N=C/c2ccncc2)cc1Cl	-64	4	-15	1	-18
Cc1nnsc1C(=O)N/N=C/c1ccc2ccccc2c1O	43	-1	75*	2	-18
CC(C)(C)NC(=S)Nc1ccc(Nc2ccccc2)cc1	-12	2	73*	-3	-57
Cc1c(C(=O)Nc2ccc(-c3nnc4n3CCCCC4)cc2)oc2c1ccc1ccccc12	25	5	95*	-2	-5
Cc1ccsc1/C=N/n1c(C2CCCCC2)n[nH]c1=S	8	0	84*	0	0
COc1ccc(C(=O)NCc2nnc(SCC(=O)NCc3ccco3)o2)cc1	-2	-1	nt	-4	-9
Clc1ccc(-c2nc3ccccc3nc2-c2ccccc2)cc1	-6	1	74*	2	-8
CC1CCCC(NC(=O)COC(=O)c2ccccc2NC(=O)c2ccco2)C1C (stereo not given)	7	-2	92*	1	14
CC1CN(C(=O)CN(C)S(=O)(=O)c2ccc3ccccc3c2)CC(C)O1 (stereo not given)	5	2	nt	-5	20
CCOC(=O)c1c(-c2cccs2)csc1NC(=O)CN1CCOCC1	-10	-1	72*	2	-18
O=C(NCc1ccco1)c1cc([N+](=O)[O-])ccc1N1CCCCC1	2	0	0	0	-5
O=C(Cn1c(COc2ccccc2)nc2ccccc21)Nc1cc(Cl)ccc1Cl	-1	3	82*	4	9
O=C(O)c1cccc(-n2cccc2/C=C/[N+](=O)[O-])c1	-6	1	5	-2	22
O=C1C[C@@H]2c3c(cccc3CN1Cc1ccc(F)cc1)C[C@@H](O)[C@H]2O	13	0	nt	-2	-1
COc1ccc(/C=N/n2cnc3c([nH]c4ccc(F)cc43)c2=O)cc1CSc1ccccn1	4	13	80*	17	11
O=C1SCCC1NS(=O)(=O)c1ccc([N+](=O)[O-])cc1 (stereo not given)	-9	-1	nt	-3	-2
Cc1c(Cl)cccc1NC(=O)c1ccc(-n2ccnc2)nc1	-6	1	15	1	-27
Cc1ccc(N(CC(O)CON=C2c3ccccc3-c3ccccc32)S(C)(=O)=O)cc1 (stereo not given)	4	-1	91*	-3	11
Cc1cccc(-n2ncc3c(N4CCC5(CC4)OCCO5)ncnc32)c1	-31	0	-56	6	-131

Screening data: PubChem, several laboratories
